From ChEMBL document CHEMBL1138678, “Concise synthesis and structure-activity relationships of combretastatin A-4 analogues, 1-aroylindoles and 3-aroylindoles, as novel classes of potent antitubulin agents” (J Med Chem, 2004)

Legend:
MCF7 = test: Concentration required for the 50% inhibition of human breast cancer (MCF-7) cell line growth; assay type: functional, cell-based
MKN-45 = test: Concentration required for the 50% inhibition of human stomach cancer (MKN45) cell line growth; assay type: functional, cell-based
NUGC-3 = test: Concentration required for the 50% inhibition of human stomach cancer (NUGC3) cell line growth; assay type: functional, cell-based
MES-SA = test: Concentration required for the 50% inhibition of human uterine cancer (MESSA) cell line growth; assay type: functional, cell-based
A549 = test: Concentration required for the 50% inhibition of human lung caner (A549) cell line growth; assay type: functional, cell-based
Tubulin beta-1 chain = Tubulin beta-1 chain (Homo sapiens, UniProt Q9H4B7); test: Inhibition of tubulin polymerization
How it was run: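 MAP-rich tubulin at 2 mg/mL in 100 mM PIPES (pH 6.9), 2 mM MgCl2, 1 mM GTP, 2% (v/v) DMSO with compound. Turbidity read at 350 nm, 37 °C, every 30 s for 30 min. Area under curve scaled between untreated control (100%) and 10 μM colchicine (0%). IC50 by nonlinear regression, at least three experiments.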

Chain of Tubulin beta-1 chain (Q9H4B7 whole entry): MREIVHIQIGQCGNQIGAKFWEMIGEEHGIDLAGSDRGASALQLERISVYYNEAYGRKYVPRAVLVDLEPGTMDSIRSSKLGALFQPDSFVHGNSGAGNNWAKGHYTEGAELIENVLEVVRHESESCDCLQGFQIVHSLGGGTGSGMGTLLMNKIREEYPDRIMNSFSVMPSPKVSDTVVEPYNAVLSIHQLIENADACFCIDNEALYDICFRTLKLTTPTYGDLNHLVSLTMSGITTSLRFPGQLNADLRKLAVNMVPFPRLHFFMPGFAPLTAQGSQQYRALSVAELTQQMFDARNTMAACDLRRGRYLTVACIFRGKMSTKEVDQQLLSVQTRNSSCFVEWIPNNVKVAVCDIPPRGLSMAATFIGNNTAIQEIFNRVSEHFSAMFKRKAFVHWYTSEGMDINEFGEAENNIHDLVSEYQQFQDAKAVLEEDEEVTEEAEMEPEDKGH

| SMILES | IC50 (MCF7) | IC50 (MKN-45) | IC50 (NUGC-3) | IC50 (MES-SA) | IC50 (A549) | IC50 (Tubulin beta-1 chain) |
| --- | --- | --- | --- | --- | --- | --- |
| COc1ccc2c(ccn2C(=O)c2ccc3c(c2)OCO3)c1 | > 10000 nM | > 10000 nM | > 10000 nM | > 10000 nM | > 10000 nM |  |
| COc1ccc2c(c1)cc(C)n2C(=O)c1cc(OC)c(OC)c(OC)c1 |  |  |  |  |  | 3310 nM |
| COc1ccc2[nH]cc(C(=O)c3cc(OC)c(OC)c(OC)c3)c2c1 | 639 nM | 326 nM | 360 nM | 884 nM | 614 nM |  |
| COc1cc(C(=O)c2c[nH]c3cccc(OC)c23)cc(OC)c1OC | 9060 nM | 487 nM | 3360 nM | 9390 nM | 6500 nM |  |
| COc1cc(OC)cc(C(=O)c2c[nH]c3cc(OC)ccc23)c1 |  |  |  |  |  | 2690 nM |
| COc1ccc2c(C(=O)c3cc(OC)c(OC)c(OC)c3)c(C)[nH]c2c1 |  |  |  |  |  | 900 nM |
| COc1ccc2c(ccn2C(=O)c2cc(OC)c(OC)c(OC)c2)c1 |  |  |  |  |  | 3760 nM |
| COc1ccc2c(C(=O)c3cc(OC)c(OC)c(OC)c3)c[nH]c2c1 | 7 nM | 4 nM | 1 nM | 4 nM | 23 nM | 2180 nM |
| COc1ccc(/C=C\c2cc(OC)c(OC)c(OC)c2)cc1O [COMBRETASTATIN A4] | 8 nM | 82 nM | > 10000 nM | 13 nM | 117 nM |  |
